Assay results: ChEMBL document CHEMBL1134368, “Alpha(2) adrenoceptor agonists as potential analgesic agents. 3. Imidazolylmethylthiophenes” (J Med Chem, 2001)
Active and inactive are the calls of the source. The calls are words filed in the database; no cut-off is given here.

What was measured:
Mus musculus [1] = experiment: In vivo antinociceptive activity was determined by Mouse abdominal irritant test (MAIT)in male pathogen free albino CD-1 mice at 30 mg/kg; assay type: functional; conditions: Abdomen
Procedure, shortened: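 Compound or vehicle was given to mice by oral gavage at 30 mg/kg. After set intervals, acetylcholine bromide was injected at 5.5 mg/kg ip. Percent inhibition was the percentage of responders per group.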

Rattus norvegicus [2] = experiment: In vivo antinociceptive activity was determined using in rat abdominal irritant test (RAIT) assay; assay type: functional; conditions: Abdomen
Mus musculus [3] = experiment: In vivo antinociceptive activity was determined by mouse abdominal irritant test (MAIT) in male pathogen free albino CD-1 mice; assay type: functional, Abdomen; parameters: concentration or dose not given beside the values
Procedure, shortened: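 Mice were dosed orally by gavage at several doses, with vehicle controls. Acetylcholine bromide was given at 5.5 mg/kg ip at set intervals later, and writhing was observed. Percent antinociception was calculated per dose from responders per group. ED50 and 95% confidence limits came from Litchfield-Wilcoxon probit analysis with a chi-square linearity test.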

Rattus norvegicus [4] = species on record: Rattus norvegicus; experiment: QT interval was determined during cardiovascular test in normotensive male albino Long-Evans rat; assay type: functional, Heart; parameters: concentration or dose not given beside the values
Rattus norvegicus [5] = species on record: Rattus norvegicus; experiment: QT interval was determined during cardiovascular test in normotensive male albino Long-Evans rat; delta QT; assay type: functional, Heart
Rattus norvegicus [6] = experiment: In vivo antinociceptive activity was determined using in Rat abdominal irritant test(RAIT) assay; IA=inactive; assay type: functional, organism-based; conditions: Abdomen
[7] = biological target: Adrenergic receptor alpha-2 (Rattus norvegicus) (UniProt P22086+P19328+P22909); experiment: compounds were tested for agonistic activity in Alpha2 Adrenoceptor in Rat abdominal irritant test (RAIT); assay type: functional; conditions: Abdomen
Rattus norvegicus [8] = species on record: Rattus norvegicus; experiment: QT interval was determined during cardiovascular test in normotensive male albino Long-Evans rat;delta QT; assay type: functional, Heart
[9] = biological target: T1, Alpha-2C adrenergic receptor (Rattus norvegicus, UniProt P22086); experiment: In vitro binding affinity against alpha-2C adrenergic receptor of male Wistar rat
T1 sequence (P22086 whole entry): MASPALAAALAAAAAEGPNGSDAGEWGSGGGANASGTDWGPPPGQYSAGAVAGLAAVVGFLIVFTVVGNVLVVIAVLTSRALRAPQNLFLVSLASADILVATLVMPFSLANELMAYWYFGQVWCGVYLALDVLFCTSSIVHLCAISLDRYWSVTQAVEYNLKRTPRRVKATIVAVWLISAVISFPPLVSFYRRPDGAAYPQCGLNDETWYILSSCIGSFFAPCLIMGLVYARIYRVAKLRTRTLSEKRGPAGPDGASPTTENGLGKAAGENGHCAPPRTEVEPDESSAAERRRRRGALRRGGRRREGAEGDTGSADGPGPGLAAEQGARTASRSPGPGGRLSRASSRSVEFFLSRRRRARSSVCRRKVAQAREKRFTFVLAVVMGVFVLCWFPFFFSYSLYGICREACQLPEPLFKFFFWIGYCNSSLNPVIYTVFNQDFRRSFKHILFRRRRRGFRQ

Sequence of Adrenergic receptor alpha-2 (Rattus norvegicus) (P19328 whole entry, looked up, one chain of several): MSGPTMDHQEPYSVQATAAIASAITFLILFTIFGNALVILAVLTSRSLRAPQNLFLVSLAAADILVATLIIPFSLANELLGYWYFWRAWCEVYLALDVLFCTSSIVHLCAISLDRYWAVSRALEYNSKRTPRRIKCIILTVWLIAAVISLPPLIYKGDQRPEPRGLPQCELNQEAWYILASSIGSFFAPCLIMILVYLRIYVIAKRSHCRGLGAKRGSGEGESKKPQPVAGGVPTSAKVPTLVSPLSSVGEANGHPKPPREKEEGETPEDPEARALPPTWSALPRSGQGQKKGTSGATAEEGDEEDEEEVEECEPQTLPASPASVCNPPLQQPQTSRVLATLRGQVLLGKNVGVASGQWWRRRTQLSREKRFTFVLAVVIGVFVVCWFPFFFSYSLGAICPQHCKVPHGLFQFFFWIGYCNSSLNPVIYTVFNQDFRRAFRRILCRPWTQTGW
Sequence of Adrenergic receptor alpha-2 (Rattus norvegicus) (P22909 whole entry, looked up, one chain of several): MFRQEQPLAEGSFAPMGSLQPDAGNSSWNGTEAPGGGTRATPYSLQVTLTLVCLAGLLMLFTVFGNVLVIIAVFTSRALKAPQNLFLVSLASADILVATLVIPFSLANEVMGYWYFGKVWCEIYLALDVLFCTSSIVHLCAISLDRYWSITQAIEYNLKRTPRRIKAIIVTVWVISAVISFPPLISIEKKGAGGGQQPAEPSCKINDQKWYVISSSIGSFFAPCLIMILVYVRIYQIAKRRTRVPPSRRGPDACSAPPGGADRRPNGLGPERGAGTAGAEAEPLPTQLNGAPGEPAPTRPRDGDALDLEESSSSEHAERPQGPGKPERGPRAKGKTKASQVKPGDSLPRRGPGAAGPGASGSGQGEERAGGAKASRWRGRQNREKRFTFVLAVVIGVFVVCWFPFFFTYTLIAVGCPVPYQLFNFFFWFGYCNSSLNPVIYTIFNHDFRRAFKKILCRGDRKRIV

SMILES | ED50 (Rattus norvegicus [2]) | Inhibition (Mus musculus [3]) | also measured
Cc1csc(Cc2c[nH]cn2)c1C.Cl | 4.7 mg/kg |  | inhibition in vivo at 30 mg/kg (Mus musculus [1]): 100%
Cc1sccc1Cc1c[nH]cn1.O=C(O)/C=C/C(=O)O | 0.89 mg/kg | 100% | 
Cc1cscc1C(C)c1c[nH]cn1.O=C(O)/C=C/C(=O)O (stereo not given) | 0.27 mg/kg | 100% | 
Brc1ccsc1Cc1c[nH]cn1.Cl | 2 mg/kg |  | inhibition in vivo at 30 mg/kg (Mus musculus [1]): 100%
O=C(O)/C=C/C(=O)O.c1ccc2c(Cc3c[nH]cn3)csc2c1 | 0.44 mg/kg | 0.441% | 
Cc1sccc1C(C)c1c[nH]cn1.O=C(O)/C=C/C(=O)O (stereo not given) | 1.6 mg/kg | 100% | 
Cc1csc(C)c1Cc1c[nH]cn1.O=C(O)/C=C/C(=O)O |  | 100% | 
O=C(O)/C=C/C(=O)O.c1nc(Cc2ccsc2)c[nH]1 | 0.97 mg/kg | 100% | 
Cc1ccsc1C1(c2c[nH]cn2)CC1.O=C(O)/C=C/C(=O)O |  | 40% | 
Cc1ccc(Cc2c[nH]cn2)s1 |  |  | inhibition in vivo at 30 mg/kg (Mus musculus [1]): 33%
COC(c1c[nH]cn1)c1sccc1Br.O=C(O)/C=C/C(=O)O (stereo not given) |  | 53% | 
Cc1ccsc1C(C)c1c[nH]cn1.Cl (stereo not given) | 2.2 mg/kg | 100% | 
CCc1cc(Cc2c[nH]cn2)c(CC)s1.O=C(O)/C=C/C(=O)O | 0.31 mg/kg | 100% | 
CC(c1c[nH]cn1)c1scc(Br)c1Br.O=C(O)/C=C/C(=O)O (stereo not given) |  | 80% | 
CCc1sccc1Cc1c[nH]cn1.O=C(O)/C=C/C(=O)O | 0.27 mg/kg | 100% | Activity (Rattus norvegicus [4]): 28%
Cc1ccsc1C(C)c1c[nH]cn1 (single isomer, unassigned; (+)) | 1.18 mg/kg |  | Activity (Rattus norvegicus [5]): 24%
CC(c1c[nH]cn1)c1cscc1Br (stereo not given) |  |  | Activity (Rattus norvegicus [5]): 20%
CCC(c1c[nH]cn1)c1sccc1C.O=C(O)/C=C/C(=O)O (stereo not given) |  | 100% | IA (Rattus norvegicus [6]): inactive
Cc1cccc([C@H](C)c2c[nH]cn2)c1C [DEXMEDETOMIDINE] | 0.12 mg/kg |  | 
Cl.c1ccc2sc(Cc3c[nH]cn3)cc2c1 |  | 20% | 

SMILES | ED50 (Rattus norvegicus [2]) | Inhibition (Mus musculus [3]) | also measured
CCc1cscc1C(C)c1c[nH]cn1.O=C(O)/C=C/C(=O)O (stereo not given) | 0.48 mg/kg | 100% | Activity (Rattus norvegicus [4]): 32%
Brc1csc(Cc2c[nH]cn2)c1Br.Cl | 7.1 mg/kg | 93% | 
Brc1sccc1Cc1c[nH]cn1.O=C(O)/C=C/C(=O)O |  | 100% | ED50 [7]: 1.1 mg/kg
Cc1cc(Cc2c[nH]cn2)c(C)s1.O=C(O)/C=C/C(=O)O | 0.9 mg/kg | 100% | 
COC(c1c[nH]cn1)c1cscc1Br.O=C(O)/C=C/C(=O)O (stereo not given) | 3.6 mg/kg | 100% | 
CC(c1c[nH]cn1)c1cscc1Br.O=C(O)/C=C/C(=O)O (stereo not given) | 0.31 mg/kg | 100% | 
CCC(c1c[nH]cn1)c1cscc1C.O=C(O)/C=C/C(=O)O (stereo not given) | 2.6 mg/kg | 100% | 
Cc1ccsc1Cc1c[nH]cn1.Cl | 0.87 mg/kg |  | Activity (Rattus norvegicus [5]): 22%; inhibition in vivo at 30 mg/kg (Mus musculus [1]): 100%
CC(c1c[nH]cn1)c1sccc1Br.Cl (stereo not given) | 0.97 mg/kg | 100% | 
CC(c1c[nH]cn1)c1sccc1Br (stereo not given) | 0.97 mg/kg |  | Activity (Rattus norvegicus [8]): 23%
Clc1cc(Cc2c[nH]cn2)c(Cl)s1.O=C(O)/C=C/C(=O)O | 3.2 mg/kg | 100% | 
COC(c1c[nH]cn1)c1cscc1C.O=C(O)/C=C/C(=O)O (stereo not given) | 4.4 mg/kg | 100% | 
Cc1cscc1Cc1c[nH]cn1.O=C(O)/C=C/C(=O)O | 0.35 mg/kg | 100% | Activity (Rattus norvegicus [4]): 34%
Brc1cscc1Cc1c[nH]cn1.O=C(O)/C=C/C(=O)O | 0.38 mg/kg | 100% | Activity (Rattus norvegicus [4]): 11%
Cl.c1nc(Cc2cc3c(s2)CCCC3)c[nH]1 |  | 7% | 
Brc1csc(Cc2c[nH]cn2)c1.Cl | 5.2 mg/kg | 80% | Ki [9]: 1.4 nM
CC(C)c1cc(Cc2c[nH]cn2)c(C(C)C)s1.O=C(O)/C=C/C(=O)O |  | 40% | 
CCc1cscc1Cc1c[nH]cn1.O=C(O)/C=C/C(=O)O | 0.32 mg/kg | 100% | Activity (Rattus norvegicus [4]): 48%
Cc1csc(C(C)c2c[nH]cn2)c1C (stereo not given) |  |  | IA (Rattus norvegicus [6]): inactive
c1csc(Cc2c[nH]cn2)c1 |  |  | inhibition in vivo at 30 mg/kg (Mus musculus [1]): 60%
